Measurements published in PMC10784704 (The Journal of Biological Chemistry, 2023).

T1: neutrophil elastase (NE) (Homo sapiens, UniProt P08246)
T1 sequence (P08246 30-267): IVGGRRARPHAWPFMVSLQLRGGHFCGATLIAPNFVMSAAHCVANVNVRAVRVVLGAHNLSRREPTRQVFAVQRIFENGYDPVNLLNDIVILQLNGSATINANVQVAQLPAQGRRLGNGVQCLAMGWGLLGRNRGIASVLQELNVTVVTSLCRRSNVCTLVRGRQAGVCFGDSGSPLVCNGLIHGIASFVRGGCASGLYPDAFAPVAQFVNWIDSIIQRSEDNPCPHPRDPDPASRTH

B1: rCBG: Polyhistidine-tagged recombinant human CBG expressed in HEK293 cells (Sino Biological) (protein, UniProt P08185 23-405, looked up)
Corticosteroid-binding …: MDPNAAYVNMSNHHRGLASANVDFAFSLYKHLVALSPKKNIFISPVSISMALAMLSLGTCGHTRAQLLQGLGFNLTERSETEIHQGFQHLHQLFAKSDTSLEMTMGNALFLDGSLELLESFSADIKHYYESEVLAMNFQDWATASRQINSYVKNKTQGKIVDLFSGLDSPAILVLVNYIFFKGTWTQPFDLASTREENFYVDETTVVKVPMMLQSSTISYLHDSELPCQLVQMNYVGNGTVFFILPDKGKMNTVIAALSRDTINRWSAGLTSSQVDLYIPKVTISGVYDLGDVLEEMGIADLFTNQANFSRITQDAQLKSSKVVHKAVLQLNEEGVDTAGSTGVTLNLTSKPIILRFNQPFIIMIFDHFTWSSLFLARVMNPV
modifications: polyhistidine tag
B2: asialo-rCBG: sialic acid-deficient glycoform of rCBG generated through exhaustive sialidase (neuraminidase A) treatment (protein, UniProt P08185 23-405, looked up)
Corticosteroid-binding …: B1 Corticosteroid-binding …
modifications: His tag; desialylated by neuraminidase

Target: T1, neutrophil elastase (NE)
Experiment: Longitudinal NE digestion of rCBG and asialo-rCBG
Format: in vitro ADME
Conditions: rCBG/NE 25:1 (w/w), on ice, 480 s incubation period; trypsin digest, LC-MS/MS
Method in brief: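 Recombinant CBG, native or desialylated with neuraminidase A (40 U, overnight, 37 °C), digested with NE at 25:1 (w/w) on ice for 15, 30, 60, 120, 240 and 480 s. Stopped with 1 mM PMSF (8 min, ice), reduced with DTT, alkylated with IAA, and trypsin-digested at 20:1 (w/w) overnight at 37 °C. LC-MS/MS tracked intact and cleaved RCL peptides (unoccupied, sialo- and asialo-O-glycosylated). Mean + SD, n = 3.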

Molecule	Effect of Thr345 O-glycans on NE proteolysis reaction
B1	strongly inhibit
B2	strongly inhibit
